Reference: ChEMBL document CHEMBL4196140, “Spiro-Phthalides and Isocoumarins Isolated from the Marine-Sponge-Derived Fungus Setosphaeria sp. SCSIO41009” (J Nat Prod, 2018)
Converted amounts (≈) assume the structure as drawn. The source made the active and inactive calls. No cut-off for these calls is given here.

Experiments:
Colletotrichum acutatum = assay: Antimicrobial activity against Colletotrichum acutatum by broth microdilution method; assay type: functional
Influenza A virus = assay: Antiviral activity against Influenza A virus H1N1 A/FM-1/1/47 infected in MDCK cells assessed as inhibition of virus-induced cytopathic effect after 48 hrs by MTT assay; assay type: functional, organism-based
[1] = target: T1, Phosphotyrosine protein phosphatase (Mycobacterium tuberculosis) (UniProt A0A045ISB3); assay: Inhibition of Mycobacterium PTPB at 50 uM using p-nitrophenyl phosphate as substrate incubated for 10 mins followed by substrate addition and measured for 5 mins by spectrophotometric method
T1 sequence (whole entry): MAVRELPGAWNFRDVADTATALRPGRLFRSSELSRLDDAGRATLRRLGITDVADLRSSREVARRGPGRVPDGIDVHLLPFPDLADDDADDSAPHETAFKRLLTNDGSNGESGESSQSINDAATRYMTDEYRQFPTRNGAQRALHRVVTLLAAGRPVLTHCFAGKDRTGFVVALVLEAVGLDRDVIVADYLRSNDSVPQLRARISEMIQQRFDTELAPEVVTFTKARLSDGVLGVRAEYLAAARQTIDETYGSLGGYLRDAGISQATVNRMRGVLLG

Staphylococcus aureus = assay: Antimicrobial activity against Staphylococcus aureus by broth microdilution method; assay type: functional, organism-based
Colletotrichum asianum = assay: Antimicrobial activity against Colletotrichum asianum by broth microdilution method; assay type: functional
[2] = Antioxidant activity assessed as DPPH radical scavenging activity incubated for 30 mins in dark condition; assay type: functional
Procedure, shortened: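 Test samples in DMSO were mixed 1:9 with freshly made 0.2 mM DPPH in EtOH (DPPH stock level), giving final compound levels of 50, 25, 12.5, 6.25 and 3.125 μg/mL, in triplicate, with ascorbic acid as positive control. After 30 min in the dark, the fall in absorbance at 517 nm was read. Blank: EtOH instead of DPPH. Control: DMSO instead of sample. % scavenging = [1 − (sample − blank)/control] × 100. IC50 is the concentration scavenging 50% of radicals.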

SMILES	MIC (Colletotrichum acutatum)	inhibition (Influenza A virus)	inhibition [1]	Activity (Staphylococcus aureus)	MIC (Colletotrichum asianum)	IC50 [2]
CCCCOCc1c(O)cc(C)c2c1Oc1c(C)cc(O)c(C)c1OC2=O	630 µg/mL (≈ 1690 µM)	inactive	inactive	inactive	630 µg/mL (≈ 1690 µM)	
C[C@@H]1C[C@@H]([C@H](O)CC2CC(=O)NC(=O)C2)C(=O)[C@@H](C)C1 [CYCLOHEXIMIDE]	40 µg/mL (≈ 142 µM)				80 µg/mL (≈ 284 µM)	
CC[C@H](O)[C@H]1C[C@H]2OC(=O)c3c(cc(OC)c(OC)c3O)[C@H]2O1		inactive	inactive	inactive		
CCC[C@H]1C[C@H](O)[C@@]2(OC(=O)c3c2cc(OC)c(OC)c3O)O1		inactive	inactive	inactive		
CCCC(=O)CC[C@H]1OC(=O)c2c1cc(O)c(OC)c2O		inactive	inactive	inactive		
CCC[C@@H]1C[C@H]2OC(=O)c3c(cc(O)c(OC)c3O)[C@@H]2O1		inactive	inactive	inactive		
COc1cc(=O)oc(C)c1CCC(C)O (centres undefined)		inactive	inactive	inactive		
COc1cc2c(c(O)c1OC)C(=O)O[C@@H]1C[C@H](CCCO)O[C@H]21		inactive	inactive	inactive		
CCCC(=O)CC[C@@H]1OC(=O)c2c1cc(OC)c(OC)c2O		inactive	inactive	inactive		
CCC(O)Cc1c(OC)cc(=O)oc1C (centres undefined)		inactive	inactive	inactive		
CCC[C@H]1C[C@H]2OC(=O)c3c(cc(OC)c(O)c3O)[C@H]2O1		inactive	inactive	inactive		38 µM
COCc1c(O)cc(C)c2c1Oc1c(C)cc(O)c(C)c1OC2=O	310 µg/mL (≈ 938 µM)	inactive	inactive	inactive	160 µg/mL (≈ 484 µM)	
COc1cc(=O)oc(C)c1CCCC(=O)O		inactive	inactive	inactive		
CCC[C@@H]1C[C@H]2OC(=O)c3c(cc(OC)c(OC)c3O)[C@@H]2O1		inactive	inactive	inactive		
CCCCc1c(OC)cc(=O)oc1C		inactive	inactive	inactive		
O=C1O[C@H]([C@@H](O)CO)C(O)=C1O [ASCORBIC ACID]						39 µM
CC[C@@H](O)[C@H]1C[C@H]2OC(=O)c3c(cc(OC)c(OC)c3O)[C@H]2O1		inactive	inactive	inactive		
COc1cc2c(c(O)c1OC)C(=O)O[C@@H]1C[C@H](C[C@@H](C)O)O[C@H]21		inactive	inactive	inactive		
CCCCC1=C(OC)C(=O)OC1(C)O (racemic)		inactive	inactive	inactive		
COc1cc2c(c(O)c1OC)C(=O)O[C@@H]1C[C@H](CCC(=O)O)O[C@H]21		inactive	inactive	inactive		
CCC[C@H]1C[C@H]2OC(=O)c3c(cc(OC)c(OC)c3O)[C@@H]2O1		inactive	inactive	inactive		
CCCCc1c(OC)cc(=O)oc1CO		inactive	inactive	inactive		
COC(=O)CCCc1c(OC)cc(=O)oc1C		inactive	inactive	inactive		
CCC[C@H]1C[C@H](O)[C@]2(OC(=O)c3c2cc(OC)c(OC)c3O)O1		inactive	inactive	inactive		
